Test results taken from ChEMBL document CHEMBL2010685, “Synthesis and biological evaluation of novel bifendate derivatives bearing 6,7-dihydro-dibenzo[c,e]azepine scaffold as potent P-glycoprotein inhibitors” (Eur J Med Chem, 2012).
Activity calls are given as the source filed them. The calls are words filed in the database; no cut-off is given here.

Key:
[1] = Cytotoxicity against human K562/A02 cells expressing p-glycoprotein after 72 hrs by MTS assay; assay type: functional, cell-based; settings: K562/A02, 72 h
Method in brief: (§1)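 K562 and K562/A02 cells (1 × 10⁴/well) seeded in RPMI-1640 and incubated 24 h. Exponentially growing cells then exposed to various compound concentrations for 72 h at 37 °C (5% CO₂, 95% humidity). MTS added for 3 h more, absorbance read at 490 nm. IC₅₀ from dose-response curves, mean of triplicate experiments.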

[2] = tested on: K562; assay: Cytotoxicity against human K562 cells after 72 hrs by MTS assay; assay type: functional, cell-based; settings: K562, 72 h; method in brief: as §1
[3] = Cytotoxicity against human K562/A02 cells expressing p-glycoprotein assessed as cell killing at 5 uM after 72 hrs by MTS assay; assay type: cell-based; settings: k562/a02, 72 h
[4] = tested on: K562; assay: Cytotoxicity against human K562 cells assessed as cell killing at 5 uM after 72 hrs by MTS assay; assay type: cell-based; settings: k562, 72 h
[5] = molecular target: T1, ATP-dependent translocase ABCB1 (Homo sapiens, UniProt P08183); assay: Inhibition of p-glycoprotein in human K562/A02 cells assessed as accumulation of rhodamine 123 at 10 uM by flow cytometry relative to control; assay type: cell-based; settings: k562/a02, 10 µM
Method in brief: (§2)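 Rh123 or adriamycin (0.5) then added for 30 min. Stopped with ice-cold PBS and centrifugation, washed three times in ice-cold PBS, analysed by flow cytometry. Fluorescence expressed as fold of 0.1% DMSO control; three independent experiments.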

[6] = Induction of ATPase activity of p-glycoprotein at 200 uM by luminescence assay relative to control
[7] = molecular target: T1, ATP-dependent translocase ABCB1; assay: Inhibition of p-glycoprotein mRNA expression in human K562/A02 cells at 5 uM after 72 hrs by RT-PCR analysis; assay type: functional, cell-based; settings: k562/a02, 72 h
[8] = tested on: K562; assay: Induction of rhodamine 123 accumulation in human K562 cells at 0.3 to 10 uM by flow cytometry; assay type: functional, cell-based; method in brief: as §2
[9] = molecular target: T1, ATP-dependent translocase ABCB1; assay: Inhibition of p-glycoprotein in human K562/A02 cells assessed as accumulation of rhodamine 123 by flow cytometry; assay type: cell-based; method in brief: as §2
[10] = molecular target: T1, ATP-dependent translocase ABCB1; assay: Inhibition of p-glycoprotein protein expression in human K562/A02 cells at 5 uM after 72 hrs by Western blot analysis; assay type: functional, cell-based; settings: k562/a02, 72 h
[11] = tested on: K562/A02; assay: Reversal of p-glycoprotein-mediated multidrug-resistant in human K562/A02 cells assessed as increase of adriamycin-induced cytotoxic effect at 2.5 uM after 72 hrs by MTS assay; assay type: cell-based
Method in brief: (§3)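 Viability by MTS assay. Survival rate expressed as percent growth relative to untreated control, mean ± S.D. of three independent experiments.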

[12] = tested on: K562; assay: Ratio of IC50 for human K562/A02 cells expressing p-glycoprotein to IC50 for human K562 cells; assay type: functional
[13] = Reversal of p-glycoprotein-mediated multidrug-resistant in human K562/A02 cells assessed as increase of adriamycin-induced cytotoxic effect at 10 uM treated 24 hrs before adriamycin challenge followed by drug washout by MTS assay
[14] = tested on: K562/A02; assay: Reversal of p-glycoprotein-mediated multidrug-resistant in human K562/A02 cells assessed as increase of adriamycin-induced cytotoxic effect at 5 uM after 72 hrs by MTS assay; assay type: cell-based; method in brief: as §3
[15] = Reversal of p-glycoprotein-mediated multidrug-resistant in human K562/A02 cells assessed as increase of adriamycin-induced cytotoxic effect at 10 uM treated for 24 hrs followed by adriamycin treated 12 hrs after drug washout by MTS assay
[16] = molecular target: T1, ATP-dependent translocase ABCB1; assay: Inhibition of p-glycoprotein in human K562/A02 cells assessed as accumulation of adriamycin by flow cytometry; assay type: cell-based; method in brief: as §2
[17] = Reversal of p-glycoprotein-mediated multidrug-resistant in human K562/A02 cells assessed as increase of adriamycin-induced cytotoxic effect at 10 uM treated for 24 hrs followed by adriamycin treated 6 hrs after drug washout by MTS assay
[18] = Reversal of p-glycoprotein-mediated multidrug-resistant in human K562/A02 cells assessed as increase of adriamycin-induced cytotoxic effect at 10 uM treated for 24 hrs followed by adriamycin treated 24 hrs after drug washout by MTS assay; settings: K562/A02, 24 h
[19] = tested on: K562; assay: Induction of adriamycin accumulation in human K562 cells at 0.3 to 10 uM by flow cytometry; assay type: functional, cell-based; method in brief: as §2
[20] = Reversal of p-glycoprotein-mediated multidrug-resistant in human K562/A02 cells assessed as increase of adriamycin-induced cytotoxic effect at 2.5 uM treated for 24 hrs followed by adriamycin treated 6 hrs after drug washout by MTS assay; assay type: cell-based
[21] = molecular target: T1, ATP-dependent translocase ABCB1; assay: Inhibition of p-glycoprotein-mediated rhodamine 123 efflux in human K562/A02 cells at 2.5 uM after 60 mins by fluorescence microscopic analysis; assay type: cell-based; settings: k562/a02, 1 h
[22] = tested on: K562/A02; assay: Reversal of p-glycoprotein-mediated multidrug-resistant in human K562/A02 cells assessed as increase of adriamycin-induced cytotoxic effect after 72 hrs by MTS assay; assay type: cell-based; method in brief: as §3
[23] = Reversal of p-glycoprotein-mediated multidrug-resistant in human K562/A02 cells assessed as increase of adriamycin-induced cytotoxic effect at 2.5 uM treated for 24 hrs followed by adriamycin treated 12 hrs after drug washout by MTS assay; assay type: cell-based
[24] = Reversal of p-glycoprotein-mediated multidrug-resistant in human K562/A02 cells assessed as increase of adriamycin-induced cytotoxic effect at 2.5 uM treated 24 hrs before adriamycin challenge followed by drug washout by MTS assay; assay type: cell-based
[25] = tested on: K562; assay: Potentiation of adriamycin-induced cytotoxic effect in human K562 cells assessed as cell survival rate at 1.25 to 5 uM after 72 hrs by MTS assay; assay type: functional, cell-based; method in brief: as §3
[26] = Induction of ATPase activity of p-glycoprotein at 40 uM by luminescence assay relative to control
[27] = Reversal of p-glycoprotein-mediated multidrug-resistant in human K562/A02 cells assessed as increase of adriamycin-induced cytotoxic effect at 2.5 uM treated for 24 hrs followed by adriamycin treated 24 hrs after drug washout by MTS assay; assay type: cell-based; settings: K562/A02, 24 h
[28] = molecular target: T1, ATP-dependent translocase ABCB1; assay: Inhibition of p-glycoprotein-mediated rhodamine 123 efflux in human K562/A02 cells after 60 mins by fluorescence microscopic analysis; assay type: cell-based; settings: k562/a02, 1 h
[29] = tested on: K562/A02; assay: Reversal of p-glycoprotein-mediated multidrug-resistant in human K562/A02 cells assessed as increase of adriamycin-induced cytotoxic effect at 1.25 uM after 72 hrs by MTS assay; assay type: cell-based; method in brief: as §3
[30] = Cytotoxicity against human K562/A02 cells expressing p-glycoprotein assessed as cell survival rate at 1.25 uM after 72 hrs by MTS assay; assay type: cell-based; settings: read-out: Activity

T1 sequence (P08183 whole entry): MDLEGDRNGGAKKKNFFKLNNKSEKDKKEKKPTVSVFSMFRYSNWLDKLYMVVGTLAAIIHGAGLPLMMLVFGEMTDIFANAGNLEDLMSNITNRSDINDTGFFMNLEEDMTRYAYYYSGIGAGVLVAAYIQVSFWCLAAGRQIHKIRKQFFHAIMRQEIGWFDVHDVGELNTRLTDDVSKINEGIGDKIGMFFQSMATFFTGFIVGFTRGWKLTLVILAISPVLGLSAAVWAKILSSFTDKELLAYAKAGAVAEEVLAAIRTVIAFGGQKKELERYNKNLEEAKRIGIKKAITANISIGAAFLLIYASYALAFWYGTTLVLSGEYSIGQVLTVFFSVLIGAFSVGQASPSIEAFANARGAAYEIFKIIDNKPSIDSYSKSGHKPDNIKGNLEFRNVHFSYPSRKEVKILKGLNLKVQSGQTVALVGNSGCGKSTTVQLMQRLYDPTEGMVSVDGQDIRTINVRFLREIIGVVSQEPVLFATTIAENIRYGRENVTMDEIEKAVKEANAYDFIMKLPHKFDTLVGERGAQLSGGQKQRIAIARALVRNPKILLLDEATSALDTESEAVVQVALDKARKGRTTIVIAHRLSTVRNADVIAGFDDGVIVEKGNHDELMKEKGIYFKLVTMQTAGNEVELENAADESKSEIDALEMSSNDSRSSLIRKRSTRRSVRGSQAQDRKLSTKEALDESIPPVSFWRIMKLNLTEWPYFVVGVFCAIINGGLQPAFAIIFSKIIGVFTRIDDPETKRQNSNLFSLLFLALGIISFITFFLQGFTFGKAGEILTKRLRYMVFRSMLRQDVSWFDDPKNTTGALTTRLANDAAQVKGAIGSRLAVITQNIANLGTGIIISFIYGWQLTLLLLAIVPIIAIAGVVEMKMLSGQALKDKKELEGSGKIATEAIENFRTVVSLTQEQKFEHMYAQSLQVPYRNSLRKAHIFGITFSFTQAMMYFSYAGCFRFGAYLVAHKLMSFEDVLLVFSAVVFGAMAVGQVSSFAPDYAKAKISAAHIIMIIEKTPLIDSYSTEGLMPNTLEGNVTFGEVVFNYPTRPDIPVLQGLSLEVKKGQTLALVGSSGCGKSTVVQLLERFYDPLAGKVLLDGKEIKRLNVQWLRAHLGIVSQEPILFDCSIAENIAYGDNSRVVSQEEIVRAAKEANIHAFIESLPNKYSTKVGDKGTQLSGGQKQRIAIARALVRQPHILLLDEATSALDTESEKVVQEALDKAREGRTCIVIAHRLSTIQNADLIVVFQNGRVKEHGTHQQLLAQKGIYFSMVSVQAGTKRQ

Compound | IC50 [1] | IC50 [2] | Activity [3] | Activity [4] | further results
COC(=O)CN1Cc2cc(OC)c3c(c2-c2c(cc(OC)c4c2OCO4)C1=O)OCO3 | > 100 µM | > 100 µM | – | – | –
CCCN1Cc2cc(OC)c3c(c2-c2c(cc(OC)c4c2OCO4)C1)OCO3 | 87.6 µM | 106 µM | 10% | 10% | –
COC(=O)c1cc(OC)c2c(c1-c1c(C(=O)OC)cc(OC)c3c1OCO3)OCO2 [BIFENDATE] | – | – | – | – | fold change (FC) [5]: 1.2
COc1cc2c(c3c1OCO3)-c1c(cc(OC)c3c1OCO3)CN(CCO)C2 | > 200 µM | > 200 µM | 10% | 10% | –
SODIUM ORTHOVANAD | – | – | – | – | RLU [6]: 282000
CCCCN1Cc2cc(OC)c3c(c2-c2c(cc(OC)c4c2OCO4)C1)OCO3 | > 100 µM | 77.5 µM | – | – | –
COC(=O)CN1Cc2cc(OC)c3c(c2-c2c(cc(OC)c4c2OCO4)C1)OCO3 | > 100 µM | > 100 µM | – | – | –
CCCCN1Cc2cc(OC)c3c(c2-c2c(cc(OC)c4c2OCO4)C1=O)OCO3 | 44.6 µM | 41.7 µM | – | – | –
COc1cc2c(c3c1OCO3)-c1c(cc(OC)c3c1OCO3)CN(Cc1ccccc1)C2 | 112 µM | > 200 µM | 10% | 10% | inhibition (INH) [7]: Not Active; inhibition (INH) [5]: Active; Activity [8]: inactive; inhibition (INH) [9]: Dose-dependent effect; inhibition (INH) [10]: Not Active
COc1cc2c(c3c1OCO3)-c1c(cc(OC)c3c1OCO3)CN(c1ccccc1)C2 | > 100 µM | > 100 µM | – | – | –
COc1cc2c(c3c1OCO3)-c1c(cc(OC)c3c1OCO3)CN(C)C2 | 107 µM | 140 µM | 10% | 10% | –
CCN1Cc2cc(OC)c3c(c2-c2c(cc(OC)c4c2OCO4)C1=O)OCO3 | > 100 µM | > 100 µM | – | – | –
COc1cc2c(c3c1OCO3)-c1c(cc(OC)c3c1OCO3)C(=O)N(Cc1ccccc1)C2 | 53.4 µM | 43.5 µM | – | – | –
COc1cc2c(c3c1OCO3)-c1c(cc(OC)c3c1OCO3)CN(CCc1ccccc1)C2 | 34.1 µM | 45.4 µM | 10% | 10% | inhibition (INH) [7]: Not Active; fold change (FC) [5]: 10.1; Activity [8]: inactive; Activity [11]: Active; inhibition (INH) [9]: Dose-dependent effect; inhibition (INH) [10]: Not Active
COc1cccc2c1C(=O)c1c(O)c3c(c(O)c1C2=O)C[C@@](O)(C(=O)CO)C[C@@H]3O[C@H]1C[C@H](N)[C@H](O)[C@H](C)O1 [DOXORUBICIN] | 46.7 µM | – | – | – | Ratio IC50 [12]: 108
COc1ccc(CCN(C)CCCC(C#N)(c2ccc(OC)c(OC)c2)C(C)C)cc1OC (stereo unspecified) | – | – | – | – | IC50 [13]: 12.9 µM; Activity [14]: > 50%; IC50 [15]: 51.1 µM; Activity [8]: inactive; inhibition (INH) [16]: Dose-dependent effect; IC50 [17]: 26.1 µM; inhibition (INH) [9]: Dose-dependent effect; IC50 [18]: 51.4 µM; Activity [19]: inactive
CCN1Cc2cc(OC)c3c(c2-c2c(cc(OC)c4c2OCO4)C1)OCO3 | 117 µM | 125 µM | 10% | 10% | –
COc1cc2c(c3c1OCO3)-c1c(cc(OC)c3c1OCO3)CN(CCc1ccc3c(c1)OCO3)C2 | 46.9 µM | 53.7 µM | 10% | 10% | IC50 [20]: 2.47 µM; inhibition (INH) [21]: Active; Activity [22]: Dose-dependent effect; inhibition (INH) [7]: Not Active; Activity [14]: 6%; IC50 [23]: 5.03 µM; IC50 [24]: 1.78 µM; fold change (FC) [5]: 11.2; Activity [25]: inactive; RLU [26]: 283000; IC50 [27]: 10.3 µM; Activity [8]: inactive; Activity [11]: 8%; inhibition (INH) [16]: Dose-dependent effect; inhibition (INH) [9]: Dose-dependent effect; inhibition (INH) [10]: Not Active; inhibition (INH) [28]: Dose-dependent effect; Activity [29]: 30%; Activity [19]: inactive; viability at 72 h, 1.25 µM [30]: 98%
